Source: PubChem (several laboratories)
Shown are actives, neighbours in structure and some others; about 0.94% of the full set was active somewhere.
NPR2 activator = GC-B (human) receptor activation. activation, % at 10 µM. AID 1920062. actives 0.11% (n = 370,000). HEK293-GC-B cells, CNP EC30, cGMP TR-FRET; 0% at EC30 CNP, 100% saturating CNP;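 active means activation at 10 µM reaching about 35% in either raw or pattern-adjusted values, limit read from the data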
GalR3 antag = antagonists of human GalR3; O60755; HEK293 GalR3-CNG cAMP membrane potential fluorescence; galR3 body fused to GalR1 C-terminus; inhibition, % at 3 µM; actives 0.44% (n = 360,000); AID 651719;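 active means inhibition above the screen-wide average plus 3 SD, cut at about 13% in these data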;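 further: forskolin and galanin both at EC90 stimulate the cells; cAMP rise reported by CNG channel membrane potential dye signal; 0% = forskolin plus galanin with DMSO and 100% = forskolin alone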
Target sequence (O60755 1-299 limits assumed): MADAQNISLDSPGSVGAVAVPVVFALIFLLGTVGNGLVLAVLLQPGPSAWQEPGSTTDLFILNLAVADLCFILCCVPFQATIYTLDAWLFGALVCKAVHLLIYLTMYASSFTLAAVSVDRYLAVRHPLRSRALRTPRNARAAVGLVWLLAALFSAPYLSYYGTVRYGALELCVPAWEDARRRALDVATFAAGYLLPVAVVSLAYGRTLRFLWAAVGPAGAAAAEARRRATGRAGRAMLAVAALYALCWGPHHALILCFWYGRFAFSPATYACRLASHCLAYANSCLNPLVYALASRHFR
GC-A act = GC-A (human) enzyme activation; P16066; HEK293 GC-A cells, cGMP TR-FRET, EC30 ANP; 0% at EC30 ANP, 100% saturating ANP; activation, % at 10 µM; actives 0.14% (n = 370,000); in the data active means activation above about 40%
Arr AP2 block = human beta-arrestin and AP2 interaction inhibition; AID 504490; inhibition, % at 10 µM; FITC-arrestin peptide / GST-AP2 beads, flow cytometry; AP2 beta2 appendage carries R879A mutation; actives 0.31% (n = 340,000);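 active means inhibition above a set limit, near 3 SD of compounds lacking own fluorescence, cut at about 54% in these data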;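 further: plate controls were DMSO wells for no effect and 5 µM unlabelled arrestin peptide for full effect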
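System: GST-tagged AP2 beta2-adaptin appendage (R879A) on 4 µm glutathione beads / Reagent: FITC-arrestin peptide, 50 nM / Detection: HyperCyt-sampled flow cytometry, FL1 channel, ex 488/em 535 nm / Timing: 12 min plus 1 h, RT / Buffer or medium: PBS plus Tween 20 (0.05%) and BSA (0.1%)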
Arr AP2 CP1 = human beta-arrestin and AP2 interaction inhibition, cherry pick; shares compounds with Arr AP2 block; GST-AP2 beads, FITC arrestin peptide binding, flow cytometry; GST-fused beta2-adaptin appendage, R879A mutant; inhibition, % at 10 µM; actives 2% (n = 1,300);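 active means inhibition above a set limit, roughly 3 SD of non-fluorescent compound noise, cut at about 38% in these data; inactive means inhibition at or below that limit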;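 further: loss of bead fluorescence from 50 nM FITC arrestin peptide bound to appendage; 0% = negative control wells and 100% = excess unlabelled arrestin peptide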
GST-FITC bead = GST-GSH bead binding interference, counter-screen. shares compounds with Arr AP2 block. GST-fluorescein binding to GSH beads, fluorescence. inhibition, % at 10 µM. actives 2% (n = 1,300);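 active means inhibition above 50%, about 3 SD of the inhibition seen with non-fluorescent compounds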;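 further: fluorescein maleimide labelled GST captured on 4 micron glutathione beads; higher means more loss of bead fluorescence from quenching or blocked binding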
Starred values were filed as active, the others as inactive; . = no result shown.

SMILES	NPR2 activator	GalR3 antag	GC-A act	Arr AP2 block	Arr AP2 CP1	GST-FITC bead
CCCC(=O)N(Cc1cc(=O)[nH]c2ccccc12)c1ccccc1C	-7	-10	-17	61*	8	-1
Cc1ccc(-c2nnn(CC(=O)N(c3ccccc3)C(C(=O)NCC3CCCO3)c3ccc(F)cc3)n2)o1 (centres undefined)	-1	-2	-3	66*	6	0
COc1ccc(-c2nc(CCl)cs2)cc1	-3	3	-2	-3	.	.
COc1ccc(NC(=S)N/C(=N/CS(=O)(=O)c2ccccc2)c2ccccc2)cc1	2	-2	3	-2	.	.
O=C(Nc1c(-c2ccccc2)nc2ncccn12)c1ccc(F)cc1	3	.	3	.	.	.
COc1ccc(NC(=O)N(C)C[C@@H]2OCc3cnnn3CCCC(=O)N([C@H](C)CO)C[C@H]2C)c(OC)c1	-2	-3	1	.	.	.
CNC(=O)C1CCC(=O)N1Cc1ccc(C)cc1 (centres undefined)	3	-4	2	1	.	.
CN1C(=O)NC(c2ccc(O)cc2)C2=C1CN(c1cccc3ccccc13)C2=O (centres undefined)	-1	-2	-1	-4	-6	6
CSc1ccc(C(=O)NCC2CCN(C(=O)C(=O)c3cc4ccccc4o3)CC2)cc1	-4	2	-3	.	.	.
CN(C)CCCN(C(=O)c1ccc(S(=O)(=O)N(C)C2CCCCC2)cc1)c1nc2ccc(F)cc2s1	-5	-2	-5	29	.	.
COc1ccccc1NC(=O)c1ccc(NS(=O)(=O)c2cccc3cccnc23)cc1	-19	4	-41	21	.	.
O=C(NC1=C(Nc2ccc(Cl)cc2)C(=O)c2ccccc2C1=O)c1ccccc1	-3	0	-5	17	.	.
Cc1cc(O)ccc1N/C=C/c1onc(C)c1[N+](=O)[O-]	3	-1	7	99*	-2	9
Cc1ccc(Cc2ccc(C(=O)NNC(N)=S)o2)cc1	5	-3	1	59*	-8	-2
CC(=O)N(Cc1cc(=O)[nH]c2ccccc12)c1ccccc1C	-1	-10	-2	39	.	.
O=C(CSc1ccc(-c2ccccc2)nn1)NC1CCCC1	-6	-4	-1	48	.	.
CCOc1ccc(NC(=O)CN2C(=O)C(C)SC(C)C2=O)cc1 (centres undefined)	3	-5	1	55*	-8	-15
Cc1cc(C)cc(NC(=O)c2cccc3c2C(=O)N(C2CCCCC2)C3)c1	.	.	.	62*	4	8
Cc1ccc(-n2c(SCC(=O)Nc3cccc4ccccc34)nnc2-c2cccs2)cc1	0	.	-2	.	.	.
COc1cccc(C2C(C#N)=C(N)OC(C(C)(C)C)=C2C#N)c1 (centres undefined)	-11	1	-7	93*	-8	-6
Cc1ccc(S(=O)(=O)Nc2cc(Cl)c(O)cc2C)cc1	7	-6	-2	58*	4	-4
C[C@@H](CO)NC(=O)c1[nH]cnc1C(=O)Nc1ccccc1	2	-5	0	.	.	.
COCC(=O)N1C[C@H]2CON(C)[C@H]2C[C@H]1c1cccc(-c2cc(Cl)cc(Cl)c2)c1	-1	-7	-1	.	.	.
Cc1csc(CNc2ncnc3ccc(-c4cccnc4)cc23)c1	17	-2	13	-3	.	.
CCOC(=O)C1CCN(c2cc3c(cc2NC(=O)c2ccccc2)n(C)c(=O)n3C)CC1	-2	3	-1	11	18	-2
COc1ccc(N/C(N)=N/c2nc(C)cc(C)n2)cc1	1	-3	1	.	.	.
Cc1noc(C)c1CSc1ncnc2sc(C)c(C)c12	1	-1	-3	105*	-7	2
